Test results: ChEMBL document CHEMBL1144557, “The novel C-5 aryl, alkenyl, and alkynyl substituted uracil derivatives of L-ascorbic acid: synthesis, cytostatic, and antiviral activity evaluations” (Bioorg Med Chem, 2007)
≈ marks a conversion by molar mass, not a printed value.

Key:
[1] = test system: MCF7; test: Antiproliferative activity against human MCF7 cells after 72 hrs by MTT assay; type: functional, cell-based; settings: MCF7, 72 h
In short: (§1)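 Monolayers grown in DMEM with 10% FBS, 2 mM L-glutamine and penicillin/streptomycin at 37 °C, 5% CO2. Seeded at 1 × 10⁴–3 × 10⁴ cells/mL on day 0. Compounds from 0.04 M DMSO stocks added at five 10-fold dilutions (10⁻⁸–10⁻⁴ M final), with matched DMSO controls, for 72 h. MTT added for 4 h, formazan dissolved in DMSO, absorbance read at 570 nm. Percentage growth calculated against time-zero and untreated OD. IC50 is 50% inhibition of proliferation.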

[2] = test system: Punta Toro virus; test: Antiviral activity against Punta Toro virus-induced cytopathogenicity in Vero cells; type: functional
[3] = test system: Human alphaherpesvirus 1; test: Antiviral activity against HSV1 KOS-induced cytopathogenicity in E6SM cells; type: functional; settings: Human alphaherpesvirus 1, KOS
[4] = test system: SW-620; test: Antiproliferative activity against human SW620 cells after 72 hrs by MTT assay; type: functional, cell-based; settings: SW-620, 72 h; in short: as §1
[5] = Cytotoxicity against E6SM cells; type: cell-based; settings: human
In short: (§2)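 Cells seeded at 5 × 10³ cells/well and exposed to medium containing a range of test compound concentrations. After 3 days at 37 °C, cell morphology examined microscopically. Reported as minimum cytotoxic concentration (MCC), the concentration causing a microscopically detectable alteration of normal cell morphology.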

[6] = test system: HEp-2; test: Antiproliferative activity against human Hep2 cells after 72 hrs by MTT assay; type: functional, cell-based; settings: HEp-2, 72 h; in short: as §1
[7] = test system: L1210; test: Antiproliferative activity against mouse L1210 cells; type: functional, cell-based
In short: (§3)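 Suspension cells seeded at 50 × 10³ cells/well with a range of test compound concentrations. Cell number counted with a Coulter counter after 2 days (L1210) or 3 days (Molt4/C8, CEM). IC50 is the concentration that cuts cell growth by 50% versus untreated controls, read from plots of cell number (% of control) against concentration.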

[8] = test system: CCRF-CEM; test: Antiproliferative activity against human CEM cells; type: functional, cell-based; in short: as §3
[9] = test system: WI-38; test: Antiproliferative activity against human WI38 cells after 72 hrs by MTT assay; type: functional, cell-based; settings: WI-38, 72 h; in short: as §1
[10] = test system: Vesicular stomatitis virus; test: Antiviral activity against in Vesicular stomatitis virus-induced cytopathogenicity in E6SM cells; type: functional
[11] = test system: HeLa; test: Antiproliferative activity against human HeLa cells after 72 hrs by MTT assay; type: functional, cell-based; in short: as §1
[12] = test system: Vesicular stomatitis virus; test: Antiviral activity against in Vesicular stomatitis virus- induced cytopathogenicity in HeLa cells; type: functional
[13] = test system: Human alphaherpesvirus 1; test: Antiviral activity against HSV1 TK- KOS ACV-induced cytopathogenicity in E6SM cells; type: functional; settings: Human alphaherpesvirus 1, KOS
[14] = test system: Sindbis virus; test: Antiviral activity against Sindbis virus-induced cytopathogenicity in Vero cells; type: functional
[15] = test system: Coxsackievirus B4; test: Antiviral activity against Coxsackie virus B4-induced cytopathogenicity in Vero cells; type: functional; settings: Enterovirus B
[16] = Antiproliferative activity against human Molt4/C8 cells; type: functional, cell-based; settings: MOLT-4; in short: as §3
[17] = test system: MIA PaCa-2; test: Antiproliferative activity against human MiaPaCa2 cells after 72 hrs by MTT assay; type: functional, cell-based; in short: as §1
[18] = test system: Human alphaherpesvirus 2; test: Antiviral activity against HSV2 G-induced cytopathogenicity in E6SM cells; type: functional; settings: Human alphaherpesvirus 2, G
[19] = test system: Human alphaherpesvirus 1; test: Antiviral activity against HSV1 TK- KOS ACV -induced cytopathogenicity in HEL cells; type: functional; settings: Human alphaherpesvirus 1, KOS
[20] = Cytotoxicity against HEL cells; type: cell-based; settings: human; in short: as §2
[21] = test system: Human alphaherpesvirus 1; test: Antiviral activity against HSV1 KOS-induced cytopathogenicity in HEL cells; type: functional; settings: Human alphaherpesvirus 1, KOS
[22] = test system: Human alphaherpesvirus 2; test: Antiviral activity against HSV2 G-induced cytopathogenicity in HEL cells; type: functional; settings: Human alphaherpesvirus 2, G
[23] = test system: Vesicular stomatitis virus; test: Antiviral activity against in Vesicular stomatitis virus-induced cytopathogenicity in HEL cells; type: functional
[24] = Homo sapiens, MIA PaCa-2, 72 h, read-out: IC50

| Compound | IC50 [1] | MIC [2] | MIC [3] | IC50 [4] | MCC ([5]; read-out: MCC) | IC50 [6] | IC50 [7] | IC50 [8] | IC50 [9] | MIC [10] | IC50 [11] | MIC [12] | MIC [13] | MIC [14] | MIC [15] | IC50 [16] | IC50 [17, 24] | MIC [18] | MCC ([5]; read-out: MIC) | also measured |
| --- | --- | --- | --- | --- | --- | --- | --- | --- | --- | --- | --- | --- | --- | --- | --- | --- | --- | --- | --- | --- |
| O=C1O/C(=C\Cn2cc(-c3ccccc3)c(=O)[nH]c2=O)C(OCc2ccccc2)=C1OCc1ccccc1 | 18 µM | > 157 µM | > 157 µM | 21 µM | 787 µM | 22 µM | 142 µM | 122 µM | 28 µM | 157 µM (≈ 79.8 µg/mL) | 25 µM | > 157 µM | > 157 µM | > 157 µM | > 157 µM | 159 µM | 18 µM | > 157 µM | – | – |
| C#Cc1cn(C/C=C2\OC(=O)C(O)=C2O)c(=O)[nH]c1=O | 13 µM | 4 µM (≈ 1.1 µg/mL) | – | 17 µM | – | 12 µM | 15 µM | 23 µM | 11 µM | – | 13 µM | > 4 µM | – | > 4 µM | > 4 µM | 37 µM | 13 µM | – | – | MIC [19]: > 4 µM; MCC [20]: 20 µM; MIC [21]: > 4 µM; MIC [22]: > 4 µM; MIC [23]: > 4 µM |
| CC#Cc1cn(C/C=C2\OC(=O)C(OCc3ccccc3)=C2OCc2ccccc2)c(=O)[nH]c1=O | 0.2 µM | > 1.6 µM | > 0.4 µM | 0.3 µM | 2 µM | 0.7 µM | 0.47 µM | 0.77 µM | 0.2 µM | > 0.4 µM | 0.2 µM | 1.6 µM (≈ 0.753 µg/mL) | > 0.4 µM | 1.6 µM (≈ 0.753 µg/mL) | 1.6 µM (≈ 0.753 µg/mL) | 0.78 µM | – | > 0.4 µM | – | IC50 ([17]; mia paca-2): 0.5 µM |
| O=c1[nH]c(=O)n([C@H]2C[C@H](O)[C@@H](CO)O2)cc1/C=C/Br [BRIVUDINE] | – | > 500 µM | 0.48 µM (≈ 0.16 µg/mL) | – | – | – | – | – | – | > 500 µM | – | > 500 µM | 300 µM (≈ 99.9 µg/mL) | > 500 µM | > 500 µM | – | – | 300 µM (≈ 99.9 µg/mL) | > 500 µM | – |
| O=C1O/C(=C\Cn2cc(C#Cc3ccccc3)c(=O)[nH]c2=O)C(OCc2ccccc2)=C1OCc1ccccc1 | 55 µM | > 200 µM | > 40 µM | > 100 µM | 200 µM | > 100 µM | 108 µM | 101 µM | > 100 µM | > 40 µM | > 100 µM | > 200 µM | > 40 µM | 120 µM (≈ 63.9 µg/mL) | > 200 µM | 108 µM | > 100 µM | > 40 µM | – | – |
| Nc1nc2c(ncn2COC(CO)CO)c(=O)[nH]1 [GANCICLOVIR] | – | – | 0.096 µM (≈ 0.0245 µg/mL) | – | – | – | – | – | – | > 100 µM | – | – | 0.8 µM (≈ 0.204 µg/mL) | – | – | – | – | 0.096 µM (≈ 0.0245 µg/mL) | > 100 µM | – |
| O=C1O/C(=C(\Br)Cn2c(Br)c(/C=C/Br)c(=O)[nH]c2=O)C(OCc2ccccc2)=C1OCc1ccccc1 | 15 µM | > 116 µM | > 116 µM | ≥ 100 µM | 578 µM | 22 µM | 32 µM | 91 µM | 49 µM | > 116 µM | 22 µM | > 116 µM | > 116 µM | > 116 µM | > 116 µM | 110 µM | 20 µM | > 116 µM | – | – |
| NC(=O)c1ncn([C@@H]2O[C@H](CO)[C@@H](O)[C@H]2O)n1 [RIBAVIRIN] | – | 300 µM (≈ 73.3 µg/mL) | 500 µM (≈ 122 µg/mL) | – | – | – | – | – | – | > 500 µM | – | 100 µM (≈ 24.4 µg/mL) | 500 µM (≈ 122 µg/mL) | 100 µM (≈ 24.4 µg/mL) | > 500 µM | – | – | 300 µM (≈ 73.3 µg/mL) | > 500 µM | – |
| C=Cc1cn(C/C=C2\OC(=O)C(O)=C2O)c(=O)[nH]c1=O | 36 µM | > 29 µM | > 144 µM | > 100 µM | 720 µM | 46 µM | 309 µM | 284 µM | 36 µM | > 144 µM | 40 µM | > 120 µM | > 144 µM | > 29 µM | > 29 µM | 309 µM | ≥ 100 µM | > 144 µM | – | – |
